Publication PMC6476629 (Bioorganic & medicinal chemistry, 2019)
Like-named read-outs stand apart in the source and are kept apart here.

Tests used:
Assay type in all cases: binding, HIV-1
[1] = test system: 5'-32P labeled RRE SL-IIB; assay: RNase footprinting; details: branched peptide 0-20 μM, concentration-dependent, upper stem region
Outline: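 RRE SL-IIB dephosphorylated, then 5′-end labeled with [γ-32P]ATP and T4 polynucleotide kinase. Labeled RNA (10 nM) plus unlabeled SL-IIB (200 nM) refolded (95 °C 3 min, snap-cooled on ice). Incubated with peptide on ice 4 h in 10 mM Tris pH 7, 100 mM KCl, 10 mM MgCl2. RNase V1 0.002 Units, 10 min on ice; quenched. Run on 12% PAGE/7.5 M urea beside an alkaline hydrolysis ladder. Read by autoradiography.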

[2] = test system: 234 nt NL4-3 RRE RNA; assay: SHAPE-MaP footprinting; details: cutoff +/- 0.3
[3] = molecular target: 2-AP-labeled RRE SL-IIB RNA; details: for Kd: at least duplicate, ± SD
Outline: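 2-AP-labelled RRE SL-IIB RNA (0.1 μM, refolded at 95 °C for 3 min and snap-cooled) with 10-fold excess unlabelled competitor (loop/bulge-deleted RRE RNA, RRE SL-IIB DNA or TAR RNA). Branched peptide titrated 0-20 μM in phosphate buffer (10 mM KPi, 100 mM KCl, 1 mM MgCl2, 20 mM NaCl, pH 7.0). Excitation 310 nm; fluorescence decrease at 372 nm. Kd from Hill-equation fit; at least duplicate, SD.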

Question: (DLL)2KLGBY [4B3] was tested. Which “protection from RNase V1 cleavage” value [1] did it give?
Answer: reduced cleavage at G53, C54, and C65

Question: And the “change in 1M7 reactivity” value ([2]; 1:1 RNA:BP ratio)?
Answer: decreased reactivity was observed at nt 28

Question: What about the “change in 1M7 reactivity” value ([2]; in the presence of 4B3, ratio not stated) of the same substance?
Answer: nt 46, which forms non-canonical base pairing upon Rev,[12] exhibited increased reactivity

Question: What about the Kd ([3]; RRE IIB in the presence of 10× RRE DNA) of the same substance?
Answer: 1480 ± 30 nM

Question: And the Kd ([3]; RRE IIB in the presence of 10× TAR RNA)?
Answer: 3520 ± 520 nM

Question: And the “loss of binding affinity” value ([3]; in the presence of No Bulge RRE RNA competitor)?
Answer: ~3 fold

Question: And the “loss of binding affinity” value ([3]; in the presence of RRE DNA competitor)?
Answer: ~3 fold

Question: And the “increase of Kd against RRE IIB” value ([3]; in the presence of TAR RNA competitor)?
Answer: approximately 10 fold
